# Results gathered from unrelated publications.
# Cell line: Vero
# Read-out: cell growth or viability
SMILES,assay,setting,IC50
Cc1ccc(C)n1-c1ccc(-c2nnco2)cc1,MTT,72 h,216 µM
Nc1c(-c2ccc([N+](=O)[O-])cc2)nc2ccccn12,MTT,48 h,74 µM
Nc1nc(N)c(CNCCc2ccccc2Cl)c(C2CCCCC2)n1,SRB,,21 µM
COc1cc(OC)cc(-c2ccc(C(=O)NCc3c4c(c(C)[nH]c3=O)CCCC4)cc2)c1,MTT,72 h,> 50 µg/mL
COc1cccc(CCNCc2c(N)nc(N)nc2-c2ccccc2)c1,SRB,,> 100 µM
NC1=C(Cl)C(=O)c2c(C(O)CO)c[nH]c2C1=O (centres unmarked),MTT,72 h,> 19.5 µM
CC(C)(C)Nc1c(-c2ccccc2[N+](=O)[O-])nc2ccccn12,MTT,48 h,78 µM
Cc1[nH]c(=O)c(CNC(=O)c2ccc(F)nc2)c2c1CCCC2,MTT,72 h,> 50 µg/mL
Cc1ccc(C)n1-c1ccc(-c2nnc(S)s2)cc1,MTT,72 h,221 µM
Oc1ncnc2cc(Nc3nc(-c4ccc(Br)cc4)cs3)ccc12,MTT,,> 50 µM
Nc1ccccc1-c1nc2cnccn2c1N,MTT,48 h,78 µM
COc1ccc(-c2csc(Nc3ccc4c(O)ncnc4c3)n2)cc1,MTT,,> 50 µM
Nc1nc(N)c(CNCCc2ccc(Cl)cc2Cl)c(C2CCCCC2)n1,SRB,,16 µM
Nc1c(-c2ccc([N+](=O)[O-])cc2)nc2cnccn12,MTT,48 h,80 µM
Nc1nc(N)c(CNCCc2ccccc2F)c(C2CCCCC2)n1,SRB,,22 µM
Nc1ccc(-c2csc(Nc3ccc4c(O)ncnc4c3)n2)cc1,MTT,,> 50 µM
O=[N+]([O-])c1ccc(/C(O)=C/C(=S)S)cc1,MTT,48 h,255 µg/mL
O=c1[nH]cc(F)c(=O)[nH]1,MTT,72 h,5.19 µM
Cc1ccc(C)n1-c1ccc(C(=O)NNC=O)cc1,MTT,72 h,211 µM
NC1=NN(c2ccccc2)C(=O)C1=NNc1ccc(N=Nc2ccccc2)cc1,,,44.6 µM
CN(C)c1ccc(-c2nc3cnccn3c2NC(C)(C)C)cc1,MTT,48 h,> 100 µM
NNC(=O)c1ccncc1,MTT,72 h,> 450 µM
CC(C)(C)Nc1c(-c2ccc(N)cc2)nc2cnccn12,MTT,48 h,76 µM
COc1ccc(CCNCc2c(N)nc(N)nc2C2CCCCC2)cc1,SRB,,21 µM
Oc1ncnc2cc(Nc3nc(-c4ccc(F)cc4)cs3)ccc12,MTT,,> 50 µM
CN(C)c1ccc(-c2nc3cnccn3c2N)cc1,MTT,48 h,91 µM
COc1ccccc1CCNCc1c(N)nc(N)nc1-c1ccccc1,SRB,,> 100 µM
NC1=NN(c2ccc([N+](=O)[O-])cc2[N+](=O)[O-])C(=O)C1=NNc1ccc(N=Nc2ccccc2)cc1,,,45.1 µM
CCc1nc(N)nc(N)c1-c1ccc(Cl)cc1,SRB,,27 µM
Nc1ccc(-c2nc3cnccn3c2NC2CCCCC2)cc1,MTT,48 h,75 µM
Oc1ncnc2cc(Nc3nc(-c4ccc(C(F)(F)F)cc4)cs3)ccc12,MTT,,> 50 µM
COc1ccc(CCNCc2c(N)nc(N)nc2-c2ccccc2)cc1,SRB,,> 100 µM
